Source: ChEMBL document CHEMBL1649566, “In vitro activity of antifolate and polymorphism in dihydrofolate reductase of Plasmodium falciparum isolates from the Kenyan coast: emergence of parasites with Ile-164-Leu mutation” (Antimicrob Agents Chemother, 2009)

Experiments:
Assay type in all cases: functional, organism-based
Plasmodium falciparum [1] = assay: Antimalarial activity against Plasmodium falciparum Kenyan isolates expressing DHFR Ser108Asn, Asn51Ile and Cys59Arg triple mutant by [3H]hypoxanthine incorporation assay
How it was run: (§1)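 Kenyan isolates (Kilifi, 2006–2008) adapted to long-term in vitro culture; dhfr codons 108, 51, 59, 164 genotyped by PCR-RFLP. Cultured in RPMI 1640 with 10% human serum, 25 mM bicarbonate, 2 mM glutamine, 25 mM HEPES, 5 nM para-aminobenzoic acid, 23 nM folic acid, in washed human erythrocytes. Graded drug concentrations; [3H]hypoxanthine incorporation; IC50 by nonlinear regression of dose-response.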

Plasmodium falciparum [2] = assay: Antimalarial activity against pyrimethamine-resistant Plasmodium falciparum V1S expressing DHFR quadruple mutant with point mutations at codons 108, 51, 59 and 164 gene by [3H]hypoxanthine incorporation assay
Plasmodium falciparum [3] = assay: Antimalarial activity against pyrimethamine-sensitive Plasmodium falciparum 3D7 expressing wild type DHFR by [3H]hypoxanthine incorporation assay
Plasmodium falciparum [4] = assay: Antimalarial activity against Plasmodium falciparum isolate Kil-164 expressing DHFR Ser108Asn, Asn51Ile, Cys59Arg and Ile164Leu quadruple mutant by [3H]hypoxanthine incorporation assay; how it was run: as §1
Plasmodium falciparum [5] = assay: Antimalarial activity against Plasmodium falciparum Kenyan isolates expressing DHFR Ser108Asn and Cys59Arg or Ser108Asn and Asn51Ile double mutant by [3H]hypoxanthine incorporation assay; how it was run: as §1
Plasmodium falciparum [6] = assay: Antimalarial activity against Plasmodium falciparum Kenyan isolates by [3H]hypoxanthine incorporation assay

**Q.** Which IC50 (Plasmodium falciparum [1]) does the source give for `CC1(C)N=C(N)N=C(N)N1c1ccc(Cl)c(Cl)c1` [CHLORCYCLOGUANIL] here?
**A.** 40 nM

**Q.** And the IC50 (Plasmodium falciparum [2])?
**A.** 92.3 nM

**Q.** What about the IC50 (Plasmodium falciparum [3]) of the same compound?
**A.** 0.011 nM

**Q.** What about the IC50 (Plasmodium falciparum [4]) of the same compound?
**A.** 87.7 nM

**Q.** And the IC50 (Plasmodium falciparum [5])?
**A.** 38.1 nM

**Q.** What about the IC50 (Plasmodium falciparum [6]) of the same compound?
**A.** 37.8 nM

**Q.** Which results are given for `CCc1nc(N)nc(N)c1-c1ccc(Cl)cc1` [PYRIMETHAMINE]?
**A.** IC50 (Plasmodium falciparum [2]): 6930 nM; IC50 (Plasmodium falciparum [3]): 3.9 nM; IC50 (Plasmodium falciparum [6]): 733 nM

**Q.** How did the IC50 (Plasmodium falciparum [1]) turn out when `COc1cc(NCc2ccc3nc(N)nc(N)c3c2C)cc(OC)c1OC` [TRIMETREXATE] was run?
**A.** 20.9 nM

**Q.** And the IC50 (Plasmodium falciparum [2])?
**A.** 24.8 nM

**Q.** What about the IC50 (Plasmodium falciparum [3]) of the same compound?
**A.** 1.9 nM

**Q.** What about the IC50 (Plasmodium falciparum [4]) of the same compound?
**A.** 44.7 nM

**Q.** What about the IC50 (Plasmodium falciparum [5]) of the same compound?
**A.** 40.9 nM

**Q.** And the IC50 (Plasmodium falciparum [6])?
**A.** 30 nM

**Q.** Which IC50 (Plasmodium falciparum [1]) does the source give for `COc1cc(Cc2cnc(N)nc2N)cc(OC)c1OC` [TRIMETHOPRIM] here?
**A.** 33700 nM

**Q.** What about the IC50 (Plasmodium falciparum [2]) of the same compound?
**A.** 102000 nM

**Q.** What about the IC50 (Plasmodium falciparum [3]) of the same compound?
**A.** 407 nM

**Q.** What about the IC50 (Plasmodium falciparum [4]) of the same compound?
**A.** 155000 nM

**Q.** And the IC50 (Plasmodium falciparum [5])?
**A.** 9310 nM

**Q.** And the IC50 (Plasmodium falciparum [6])?
**A.** 29700 nM

**Q.** How did the IC50 (Plasmodium falciparum [1]) turn out when `CN(Cc1cnc2nc(N)nc(N)c2n1)c1ccc(C(=O)N[C@@H](CCC(=O)O)C(=O)O)cc1` [METHOTREXATE] was run?
**A.** 83.6 nM

**Q.** And the IC50 (Plasmodium falciparum [2])?
**A.** 40 nM

**Q.** What about the IC50 (Plasmodium falciparum [3]) of the same compound?
**A.** 49.9 nM

**Q.** What about the IC50 (Plasmodium falciparum [4]) of the same compound?
**A.** 56.6 nM

**Q.** And the IC50 (Plasmodium falciparum [5])?
**A.** 84.9 nM

**Q.** What about the IC50 (Plasmodium falciparum [6]) of the same compound?
**A.** 83.6 nM

**Q.** Which results are given for `CC1(C)N=C(N)N=C(N)N1OCCCOc1cc(Cl)c(Cl)cc1Cl`?
**A.** IC50 (Plasmodium falciparum [1]): 0.1 nM; IC50 (Plasmodium falciparum [2]): 0.063 nM; IC50 (Plasmodium falciparum [3]): 0.015 nM; IC50 (Plasmodium falciparum [4]): 0.012 nM; IC50 (Plasmodium falciparum [5]): 0.069 nM; IC50 (Plasmodium falciparum [6]): 0.072 nM
